In ChEMBL document CHEMBL4177755, “Combating Drug-Resistant Fungi with Novel Imperfectly Amphipathic Palindromic Peptides” (J Med Chem, 2018):
Converted amounts (≈) assume the structure as drawn.

How the values were obtained:
Assay type in all cases: functional
[1] = tested on: Candida albicans; assay: Antifungal activity against Candida albicans cgmcc 2.2086 after 48 hrs by broth microdilution method; conditions: cgmcc 2.2086, 48 h
In short: (§1)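 Modified CLSI M27-A2 broth microdilution. Yeast at (0.5−1) × 10^3 CFU/mL in MOPS-buffered RPMI 1640 was mixed 1:1 with peptide serially diluted in 0.2% BSA and incubated 48 h at 28 °C. Absorbance was read at 492 nm; MIC is the lowest concentration inhibiting 95% of growth. Triplicate, three biological replicates.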

[2] = tested on: Candida albicans; assay: Antifungal activity against Candida albicans SP3931 after 48 hrs by broth microdilution method; conditions: SP3931, 48 h; in short: as §1
[3] = tested on: Candida albicans; assay: Antifungal activity against Candida albicans SP3903 after 48 hrs by broth microdilution method; conditions: SP3903, 48 h; in short: as §1
[4] = tested on: Candida albicans; assay: Antifungal activity against Candida albicans SP3902 after 48 hrs by broth microdilution method; conditions: SP3902, 48 h; in short: as §1
[5] = tested on: Candida albicans; assay: Antifungal activity against Candida albicans SP3876 after 48 hrs by broth microdilution method; conditions: SP3876, 48 h; in short: as §1
[6] = tested on: Candida albicans; assay: Antifungal activity against Candida albicans isolated from alveolar fluid after 48 hrs by broth microdilution method; in short: as §1
[7] = tested on: Candida albicans; assay: Antifungal activity against fluconazole-resistant Candida albicans 56452 after 48 hrs by broth microdilution method; conditions: Candida albicans, 56452, 48 h; in short: as §1
[8] = tested on: Candida albicans; assay: Antifungal activity against fluconazole-resistant Candida albicans 56214 after 48 hrs by broth microdilution method; conditions: Candida albicans, 56214, 48 h; in short: as §1
[9] = tested on: Candida albicans; assay: Antifungal activity against Candida albicans 14936 after 48 hrs by broth microdilution method; conditions: Candida albicans, 14936, 48 h; in short: as §1
[10] = tested on: Candida albicans; assay: Antifungal activity against fluconazole-resistant Candida albicans 17546 after 48 hrs by broth microdilution method; conditions: Candida albicans, 17546, 48 h; in short: as §1
[11] = tested on: Candida tropicalis; assay: Antifungal activity against Candida tropicalis cgmcc 2.1975 after 48 hrs by broth microdilution method; conditions: cgmcc 2.1975, 48 h
In short: (§2)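 Modified CLSI M27-A2 broth microdilution. Yeast were suspended in MOPS-buffered RPMI 1640 at a final (0.5−1) × 10^3 CFU/mL and mixed 1:1 with peptide serially diluted in 0.2% BSA. Plates were incubated 48 h at 28 °C and read at A492. MIC is the lowest concentration giving 95% inhibition. Run in triplicate with three biological replicates.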

[12] = tested on: Pichia kudriavzevii; assay: Antifungal activity against Candida krusei cgmcc 2.1857 after 48 hrs by broth microdilution method; conditions: cgmcc 2.1857, 48 h; in short: as §2
[13] = tested on: Candida parapsilosis; assay: Antifungal activity against Candida parapsilosis cgmcc 2.3989 after 48 hrs by broth microdilution method; conditions: Lodderomyces parapsilosis, cgmcc 2.3989, 48 h; in short: as §2
[14] = tested on: Candida albicans; assay: Fungicidal activity against Candida albicans cgmcc 2.2086 after 96 hrs; conditions: cgmcc 2.2086, 96 h, read-out: MFC99.9
In short: (§3)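 After the 48 h, 28 °C broth microdilution in MOPS-buffered RPMI 1640 (inoculum (0.5−1) × 10^3 CFU/mL), 50 μL from each well was plated on YM agar for a further 48 h at 28 °C. MFC is the lowest concentration killing at least 99.9% of cells. Triplicate, three biological replicates.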

[15] = tested on: Candida albicans; assay: Fungicidal activity against Candida albicans SP3931 after 96 hrs; conditions: SP3931, 96 h, read-out: MFC99.9; in short: as §3
[16] = tested on: Candida albicans; assay: Fungicidal activity against Candida albicans SP3903 after 96 hrs; conditions: SP3903, 96 h, read-out: MFC99.9; in short: as §3
[17] = tested on: Candida albicans; assay: Fungicidal activity against Candida albicans SP3902 after 96 hrs; conditions: SP3902, 96 h, read-out: MFC99.9; in short: as §3
[18] = tested on: Candida albicans; assay: Fungicidal activity against Candida albicans SP3876 after 96 hrs; conditions: SP3876, 96 h, read-out: MFC99.9; in short: as §3
[19] = tested on: Candida albicans; assay: Fungicidal activity against Candida albicans isolated from alveolar fluid after 96 hrs; conditions: read-out: MFC99.9; in short: as §3
[20] = tested on: Candida albicans; assay: Fungicidal activity against fluconazole-resistant Candida albicans 56452 after 96 hrs; conditions: Candida albicans, 56452, 96 h; read-out: MFC99.9; in short: as §3
[21] = tested on: Candida albicans; assay: Fungicidal activity against fluconazole-resistant Candida albicans 56214 after 96 hrs; conditions: Candida albicans, 56214, 96 h; read-out: MFC99.9; in short: as §3
[22] = tested on: Candida albicans; assay: Fungicidal activity against Candida albicans 14936 after 96 hrs; conditions: Candida albicans, 14936, 96 h; read-out: MFC99.9; in short: as §3
[23] = tested on: Candida albicans; assay: Fungicidal activity against fluconazole-resistant Candida albicans 17546 after 96 hrs; conditions: Candida albicans, 17546, 96 h; read-out: MFC99.9; in short: as §3
[24] = tested on: Candida tropicalis; assay: Fungicidal activity against Candida tropicalis cgmcc 2.1975 after 96 hrs; conditions: cgmcc 2.1975, 96 h, read-out: MFC99.9
In short: (§4)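 Wells from the 48 h, 28 °C RPMI 1640/MOPS microdilution plates were plated on YM agar and incubated a further 48 h at 28 °C. MFC is the lowest concentration killing at least 99.9% of cells. Run in triplicate with three biological replicates.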

[25] = tested on: Pichia kudriavzevii; assay: Fungicidal activity against Candida krusei cgmcc 2.1857 after 96 hrs; conditions: cgmcc 2.1857, 96 h, read-out: MFC99.9; in short: as §4
[26] = tested on: Candida parapsilosis; assay: Fungicidal activity against Candida parapsilosis cgmcc 2.3989 after 96 hrs; conditions: Lodderomyces parapsilosis, cgmcc 2.3989, 96 h; read-out: MFC99.9; in short: as §4
[27] = tested on: Candida albicans; assay: Antifungal activity against Candida albicans cgmcc 2.2086 in presence of NaCl by broth dilution method
[28] = tested on: Candida albicans; assay: Antifungal activity against Candida albicans cgmcc 2.2086 in presence of KCl by broth dilution method
[29] = tested on: Candida albicans; assay: Antifungal activity against Candida albicans cgmcc 2.2086 in presence of NH4Cl by broth dilution method
[30] = tested on: Candida albicans; assay: Antifungal activity against Candida albicans cgmcc 2.2086 in presence of MgCl2 by broth dilution method
[31] = tested on: Candida albicans; assay: Antifungal activity against Candida albicans cgmcc 2.2086 in presence of CaCl2 by broth dilution method
[32] = tested on: Candida albicans; assay: Antifungal activity against Candida albicans cgmcc 2.2086 in presence of ZnCl2 by broth dilution method
[33] = tested on: Candida albicans; assay: Antifungal activity against Candida albicans cgmcc 2.2086 in presence of FeCl3 by broth dilution method
[34] = tested on: Candida albicans; assay: Antifungal activity against Candida albicans cgmcc 2.2086 in presence of 12.5% human heat-inactivated serum by broth dilution method
[35] = tested on: Candida albicans; assay: Antifungal activity against Candida albicans cgmcc 2.2086 in presence of 25% human heat-inactivated serum by broth dilution method
[36] = tested on: Candida albicans; assay: Antifungal activity against Candida albicans cgmcc 2.2086 in presence of 50% human heat-inactivated serum by broth dilution method
[37] = tested on: Candida albicans; assay: Antifungal activity against Candida albicans 58288 after 48 hrs by broth microdilution method; conditions: Candida albicans, 58288, 48 h; in short: as §1
[38] = tested on: Candida albicans; assay: Fungicidal activity against Candida albicans 58288 after 96 hrs; conditions: Candida albicans, 58288, 96 h; read-out: MFC99.9; in short: as §3

For `C[C@@H]1[C@H](O)[C@@H](C)/C=C/C=C/C=C/C=C/C=C/C=C/C=C/[C@H](O[C@@H]2O[C@H](C)[C@@H](O)[C@H](N)[C@@H]2O)C[C@@H]2O[C@](O)(C[C@@H](O)C[C@@H](O)[C@H](O)CC[C@@H](O)C[C@@H](O)CC(=O)O[C@H]1C)C[C@H](O)[C@H]2C(=O)O` [AMPHOTERICIN B], the MIC95 [1] was 1 µM (≈ 0.924 µg/mL), the MIC95 [2] was 0.25 µM (≈ 0.231 µg/mL) and the MIC95 [3] was 0.125 µM (≈ 0.116 µg/mL). For the same compound, the MIC95 [4] was 0.25 µM (≈ 0.231 µg/mL), the MIC95 [5] was 0.25 µM (≈ 0.231 µg/mL) and the MIC95 [6] was 1 µM (≈ 0.924 µg/mL). The MIC95 [7] was 1 µM (≈ 0.924 µg/mL), the MIC95 [8] was 1 µM (≈ 0.924 µg/mL) and the MIC95 [9] was 0.25 µM (≈ 0.231 µg/mL). It also gave an MIC95 [10] of 0.25 µM (≈ 0.231 µg/mL), an MIC95 [11] of 1 µM (≈ 0.924 µg/mL) and an MIC95 [12] of 1 µM (≈ 0.924 µg/mL). For the same compound, the MIC95 [13] was 2 µM (≈ 1.85 µg/mL), the MFC [14] was 1 µM (≈ 0.924 µg/mL) and the MFC [15] was 1 µM (≈ 0.924 µg/mL). The MFC [16] was 1 µM (≈ 0.924 µg/mL), the MFC [17] was 1 µM (≈ 0.924 µg/mL) and the MFC [18] was 0.5 µM (≈ 0.462 µg/mL). The MFC [19] was 2 µM (≈ 1.85 µg/mL), the MFC [20] was 2 µM (≈ 1.85 µg/mL) and the MFC [21] was 2 µM (≈ 1.85 µg/mL). The MFC [22] was 0.5 µM (≈ 0.462 µg/mL), the MFC [23] was 1 µM (≈ 0.924 µg/mL) and the MFC [24] was 2 µM (≈ 1.85 µg/mL). For the same compound, the MFC [25] was 1 µM (≈ 0.924 µg/mL), the MFC [26] was 2 µM (≈ 1.85 µg/mL) and the MIC [27] was 1 µM. It also gave an MIC [28] of 1 µM, an MIC [29] of 1 µM and an MIC [30] of 1 µM. It also gave an MIC [31] of 2 µM, an MIC [32] of 1 µM and an MIC [33] of 1 µM. The MIC [34] was 1 µM, the MIC [35] was 1 µM and the MIC [36] was 1 µM. The MIC95 [37] was 0.5 µM (≈ 0.462 µg/mL) and the MFC [38] was 2 µM (≈ 1.85 µg/mL).
`CC(=O)N1CCN(c2ccc(OCC3COC(Cn4ccnc4)(c4ccc(Cl)cc4Cl)O3)cc2)CC1` (stereo unspecified) [KETOCONAZOLE] showed an MIC95 [1] of 0.25 µM (≈ 0.133 µg/mL), an MIC95 [2] greater than 64 µM and an MIC95 [3] greater than 64 µM. The MIC95 [4] was greater than 64 µM, the MIC95 [5] was greater than 64 µM and the MIC95 [6] was 0.5 µM (≈ 0.266 µg/mL). The MIC95 [7] was 64 µM (≈ 34 µg/mL), the MIC95 [8] was 64 µM (≈ 34 µg/mL) and the MIC95 [9] was greater than 64 µM. It also gave an MIC95 [10] of 32 µM (≈ 17 µg/mL), an MIC95 [11] of 0.25 µM (≈ 0.133 µg/mL) and an MIC95 [12] of 1 µM (≈ 0.531 µg/mL). The MIC95 [13] was 0.25 µM (≈ 0.133 µg/mL), the MFC [14] was 1 µM (≈ 0.531 µg/mL) and the MFC [15] was greater than 64 µM. For the same compound, the MFC [16] was greater than 64 µM, the MFC [17] was greater than 64 µM and the MFC [18] was greater than 64 µM. For the same compound, the MFC [19] was 2 µM (≈ 1.06 µg/mL), the MFC [20] was greater than 64 µM and the MFC [21] was greater than 64 µM. The MFC [22] was greater than 64 µM, the MFC [23] was 64 µM (≈ 34 µg/mL) and the MFC [24] was 1 µM (≈ 0.531 µg/mL). It also gave an MFC [25] of 1 µM (≈ 0.531 µg/mL), an MFC [26] of 1 µM (≈ 0.531 µg/mL) and an MIC [27] of 0.25 µM. It also gave an MIC [28] of 0.25 µM, an MIC [29] of 0.25 µM and an MIC [30] of 0.25 µM. The MIC [31] was 0.5 µM, the MIC [32] was 0.25 µM and the MIC [33] was 0.25 µM. For the same compound, the MIC [34] was 0.25 µM, the MIC [35] was 0.25 µM and the MIC [36] was 0.5 µM. It also gave an MIC95 [37] of 1 µM (≈ 0.531 µg/mL) and an MFC [38] greater than 64 µM.
